Data: ChEMBL document CHEMBL5532695, “4-Trifluoromethyl bithiazoles as broad-spectrum antimicrobial agents for virus-related bacterial infections or co-infections” (RSC Med Chem, 2024)
pEC50, pIC50: −log10 of the molar value. Calls of active or inactive are those of the source. The rule behind the calls is not given here.

Tests used:
Pseudomonas aeruginosa [1] = experiment: Synergistic antibacterial activity against colistin resistant MDR Pseudomonas aeruginosa SI-270 incubated for 18 to 24 hrs in presence of colistin by broth microdilution method; format: functional; settings: time 18-24 hrs
Outline: (§1)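 Minimum antibacterial concentration (MAC) by broth microdilution in Mueller–Hinton medium with a fixed subinhibitory colistin concentration of 2 μg mL−1 against colistin-resistant Gram-negative clinical isolates; inoculum 5 × 10^4 CFU per well, 35 ± 2 °C; triplicate.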

Acinetobacter baumannii [2] = experiment: Synergistic antibacterial activity against colistin/carbapenem resistant MDR Acinetobacter baumannii N50 incubated for 18 to 24 hrs in presence of colistin by broth microdilution method; format: functional; settings: time 18-24 hrs; outline: as §1
rhinovirus A16 [3] = experiment: Antiviral activity against hRVA16 infected in human HeLa cells assessed as effect on RNA intracellular level at 5 uM pretreated for 1 hrs before infection and measured after 1 to 6 hrs post infection by time of addition assay; format: functional, organism-based; settings: time 2-7 hrs
Outline: (§2)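 Time of addition: HeLa cells infected with RVA16 at MOI 0.1. Compound at 5 μM added 1 h before, during, or 1, 2, 4 or 6 h after infection. At 24 h, cells lysed and intracellular viral RNA measured by RV-specific qPCR; supernatant titrated on HeLa cells.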

Escherichia coli [4] = experiment: Synergistic antibacterial activity against colistin resistant mcr-positive Escherichia coli SI-63 incubated for 18 to 24 hrs in presence of colistin by broth microdilution method; format: functional; settings: time 18-24 hrs; outline: as §1
enterovirus D68 = experiment: microbe, parasite or virus in culture; settings: Enterovirus D, HeLa, 48 h
[5] = molecular target: Phosphatidylinositol 4-kinase beta (Homo sapiens, UniProt Q9UBF8); experiment: Inhibition of recombinant full length his tagged PI4KB (unknown origin) incubated for 10 mins in presence of ATP by ADP-glo kinase assay
Sequence of Phosphatidylinositol 4-kinase beta (Q9UBF8 whole entry): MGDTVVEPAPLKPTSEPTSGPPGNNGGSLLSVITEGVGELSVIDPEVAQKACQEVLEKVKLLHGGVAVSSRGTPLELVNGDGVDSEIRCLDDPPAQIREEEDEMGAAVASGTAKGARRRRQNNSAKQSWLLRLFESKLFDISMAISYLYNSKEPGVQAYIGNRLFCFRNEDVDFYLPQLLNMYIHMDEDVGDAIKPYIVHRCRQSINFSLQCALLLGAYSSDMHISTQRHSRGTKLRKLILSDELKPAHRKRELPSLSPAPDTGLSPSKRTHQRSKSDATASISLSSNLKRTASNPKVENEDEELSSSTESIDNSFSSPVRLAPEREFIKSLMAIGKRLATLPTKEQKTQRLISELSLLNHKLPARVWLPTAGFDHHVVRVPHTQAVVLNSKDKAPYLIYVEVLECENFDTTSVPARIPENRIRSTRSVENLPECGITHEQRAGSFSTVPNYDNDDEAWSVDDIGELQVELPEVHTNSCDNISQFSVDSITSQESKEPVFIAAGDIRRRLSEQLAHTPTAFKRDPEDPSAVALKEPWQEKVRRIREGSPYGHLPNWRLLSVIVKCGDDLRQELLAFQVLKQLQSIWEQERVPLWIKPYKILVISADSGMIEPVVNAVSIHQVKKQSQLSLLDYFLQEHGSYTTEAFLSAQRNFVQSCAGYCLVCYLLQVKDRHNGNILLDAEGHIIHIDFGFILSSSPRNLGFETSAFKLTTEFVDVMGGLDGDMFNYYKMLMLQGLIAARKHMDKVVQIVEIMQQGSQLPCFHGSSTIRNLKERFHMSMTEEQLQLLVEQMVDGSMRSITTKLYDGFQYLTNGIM

Klebsiella pneumoniae = experiment: Synergistic antibacterial activity against Klebsiella pneumoniae ATCC 13833 incubated for 18 to 24 hrs in presence of colistin by broth microdilution method; format: functional; settings: time 18-24 hrs
[6] = Cytotoxicity against african green monkey Vero E6 cells assessed as reduction in cell viability by MTT assay; format: toxicity, cell-based; settings: chlorocebus sabaeus, Vero E6 cells (Vero C1008)
Outline: (§3)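 MTT viability on HeLa or VeroE6 cells, run in parallel with the antiviral assays. CC50 from variable-slope sigmoidal dose–response regression.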

Acinetobacter baumannii [7] = experiment: Synergistic antibacterial activity against Acinetobacter baumannii ATCC 17978 incubated for 18 to 24 hrs in presence of colistin by broth microdilution method; format: functional; settings: time 18-24 hrs
Escherichia coli [8] = experiment: Synergistic antibacterial activity against Escherichia coli CCUGT incubated for 18 to 24 hrs in presence of colistin by broth microdilution method; format: functional; settings: time 18-24 hrs
Streptococcus pyogenes [9] = experiment: Antibacterial activity against Streptococcus pyogenes ATCC 12344 assessed as reduction in microbial growth measured after 18 hrs by CLSI based broth microdilution method; format: functional
Outline: (§4)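 MIC by CLSI broth microdilution in Mueller–Hinton medium, triplicate. Inoculum 5 × 10^4 CFU per well. Compounds taken up in DMSO (50 mg mL−1 stock) and diluted in medium. Read after 18 h at 35 ± 2 °C.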

Pseudomonas aeruginosa [10] = experiment: Synergistic antibacterial activity against Pseudomonas aeruginosa ATCC 27853 incubated for 18 to 24 hrs in presence of colistin by broth microdilution method; format: functional; settings: time 18-24 hrs
[11] = Cytotoxicity against human HeLa cells assessed as reduction in cell viability by MTT assay; format: toxicity, cell-based; outline: as §3
rhinovirus A16 [12] = experiment: Antiviral activity against hRVA16 infected in human HeLa cells assessed as effect on release of infectious virus at 5 uM measured after 24 hrs post infection by time of addition assay; format: functional, organism-based; outline: as §2
Bacillus subtilis [13] = experiment: Antibacterial activity against Bacillus subtilis ATCC 6633 assessed as reduction in microbial growth measured after 18 hrs by CLSI based broth microdilution method; format: functional; outline: as §4
rhinovirus A16 [14] = experiment: Antiviral activity against 7 times rupintrivir passaged resistance model of Human rhinovirus 16 infected in human HeLa cells assessed as inhibition of viral replication; format: functional, organism-based; settings: Rhinovirus A
Outline: (§5)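 HeLa cells infected with RVA16 and serially passaged under compound, supernatants harvested at extensive CPE (3–6 dpi), clarified and titrated on HeLa; each passage used prior virus at MOI 0.01, drug concentration doubled when possible; after 7 passages RNA sequenced. Antiviral read-out: HeLa at 33 °C, 48 h, VP3 immunostaining with HRP secondary; EC50 from variable-slope sigmoidal fit.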

Zika virus = experiment: microbe, parasite or virus in culture; settings: Vero C1008, 72 h
rhinovirus A16 [15] = experiment: Antiviral activity against 7 times N-(4'-(Trifluoromethyl)-2-((3-(trifluoromethyl)phenyl)amino)-[4,5'-bithiazol]-2'-yl)benzamide passaged resistance model of Human rhinovirus 16 infected in human HeLa cells assessed as inhibition of viral replication; format: functional, organism-based; settings: Rhinovirus A; outline: as §5
rhinovirus A16 [16] = experiment: microbe, parasite or virus in culture; settings: Rhinovirus A, HeLa, 48 h
Staphylococcus aureus [17] = experiment: Antibacterial activity against Staphylococcus aureus ATCC 25923 assessed as reduction in microbial growth measured after 18 hrs by CLSI based broth microdilution method; format: functional; outline: as §4
Enterococcus faecalis [18] = experiment: Antibacterial activity against Enterococcus faecalis ATCC 29212 assessed as reduction in microbial growth measured after 18 hrs by CLSI based broth microdilution method; format: functional; outline: as §4
Bacillus subtilis [19] = experiment: Bactericidal activity against Bacillus subtilis ATCC 6633 assessed as reduction in microbial growth measured after 18 hrs by CLSI based broth microdilution method; format: functional
Outline: (§6)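 MBC by CLSI broth microdilution in Mueller–Hinton medium, triplicate. Inoculum 5 × 10^4 CFU per well. Read after 18 h at 35 ± 2 °C.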

Enterococcus faecium [20] = experiment: Antibacterial activity against Vancomycin resistant Enterococcus faecium SI-1831 assessed as reduction in microbial growth measured after 18 hrs by CLSI based broth microdilution method; format: functional
Outline: (§7)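 Gram-positive clinical isolates; compounds dissolved in DMSO (50 mg mL−1 stock) and diluted in medium; MIC by CLSI broth microdilution in Mueller–Hinton medium, inoculum 5 × 10^4 CFU per well, read after 18 h at 35 ± 2 °C; triplicate.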

[21] = test system: Staphylococcus epidermidis; experiment: Bactericidal activity against linezolid-resistant Staphylococcus epidermidis SI-1266 assessed as reduction in microbial growth measured after 18 hrs by CLSI based broth microdilution method; format: functional
Staphylococcus warneri [22] = experiment: Bactericidal activity against oxacillin-resistant Staphylococcus warneri SI-5/2011 assessed as reduction in microbial growth measured after 18 hrs by CLSI based broth microdilution method; format: functional
[23] = test system: Staphylococcus haemolyticus; experiment: Antibacterial activity against oxacillin-resistant Staphylococcus haemolyticus SI-6/2011 assessed as reduction in microbial growth measured after 18 hrs by CLSI based broth microdilution method; format: functional; outline: as §7
Streptococcus pyogenes [24] = experiment: Bactericidal activity against Streptococcus pyogenes ATCC 12344 assessed as reduction in microbial growth measured after 18 hrs by CLSI based broth microdilution method; format: functional; outline: as §6
Enterococcus faecium [25] = experiment: Antibacterial activity against Vancomycin resistant Enterococcus faecium SI-3856B assessed as reduction in microbial growth measured after 18 hrs by CLSI based broth microdilution method; format: functional; outline: as §7
Enterococcus faecium [26] = experiment: Bactericidal activity against Vancomycin resistant Enterococcus faecium SI-1831 assessed as reduction in microbial growth measured after 18 hrs by CLSI based broth microdilution method; format: functional
Staphylococcus aureus [27] = experiment: Antibacterial activity against methicillin-resistant Staphylococcus aureus ATCC 43300 assessed as reduction in microbial growth measured after 18 hrs by CLSI based broth microdilution method; format: functional; outline: as §7
Staphylococcus aureus [28] = experiment: Bactericidal activity against methicillin-resistant Staphylococcus aureus ATCC 43300 assessed as reduction in microbial growth measured after 18 hrs by CLSI based broth microdilution method; format: functional
Staphylococcus aureus [29] = experiment: Bactericidal activity against Staphylococcus aureus ATCC 25923 assessed as reduction in microbial growth measured after 18 hrs by CLSI based broth microdilution method; format: functional; outline: as §6
Enterococcus faecalis [30] = experiment: Bactericidal activity against Enterococcus faecalis ATCC 29212 assessed as reduction in microbial growth measured after 18 hrs by CLSI based broth microdilution method; format: functional; outline: as §6
[31] = test system: Staphylococcus epidermidis; experiment: Antibacterial activity against linezolid-resistant Staphylococcus epidermidis SI-1266 assessed as reduction in microbial growth measured after 18 hrs by CLSI based broth microdilution method; format: functional; outline: as §7
Enterococcus faecium [32] = experiment: Bactericidal activity against Vancomycin resistant Enterococcus faecium SI-3856B assessed as reduction in microbial growth measured after 18 hrs by CLSI based broth microdilution method; format: functional
Enterococcus faecium [33] = experiment: Bactericidal activity against Vancomycin/teicoplanin resistant Enterococcus faecium SI-759 assessed as reduction in microbial growth measured after 18 hrs by CLSI based broth microdilution method; format: functional
Staphylococcus warneri [34] = experiment: Antibacterial activity against oxacillin-resistant Staphylococcus warneri SI-5/2011 assessed as reduction in microbial growth measured after 18 hrs by CLSI based broth microdilution method; format: functional; outline: as §7
Enterococcus faecium [35] = experiment: Antibacterial activity against Vancomycin/teicoplanin resistant Enterococcus faecium SI-759 assessed as reduction in microbial growth measured after 18 hrs by CLSI based broth microdilution method; format: functional; outline: as §7

SMILES | MAC (Pseudomonas aeruginosa [1]) | MAC (Acinetobacter baumannii [2]) | MAC (Escherichia coli [4]) | pIC50 (enterovirus D68) | MAC (Klebsiella pneumoniae) | CC50 [6] | MAC (Acinetobacter baumannii [7]) | MAC (Escherichia coli [8]) | MIC (Streptococcus pyogenes [9]) | MAC (Pseudomonas aeruginosa [10]) | CC50 [11] | MIC (Bacillus subtilis [13]) | pEC50 (rhinovirus A16 [14]) | pIC50 (Zika virus) | pEC50 (rhinovirus A16 [15]) | pIC50 (rhinovirus A16 [16]) | MIC (Staphylococcus aureus [17]) | MIC (Enterococcus faecalis [18]) | also measured
O=C(Nc1nc(C(F)(F)F)c(-c2csc(Nc3cccc(C(F)(F)F)c3)n2)s1)c1ccccc1 | 16 µg/mL | 0.06 µg/mL | 1 µg/mL | 5.95 | 64 µg/mL | 35.9 µM | 8 µg/mL | 2 µg/mL | > 32 µg/mL | >64 µg/mL | > 50 µM | > 32 µg/mL | 5.98 | 5.34 | 5.36 | 6.31 | > 32 µg/mL | > 32 µg/mL | Activity (rhinovirus A16 [3]): Active; IC50 [5]: Not Active; Activity (rhinovirus A16 [12]): Active
CC(C)(C)C(=O)Nc1nc(C(F)(F)F)c(-c2csc(Nc3cccc(C(F)(F)F)c3)n2)s1 | 2 µg/mL | 0.03 µg/mL | 0.5 µg/mL | 5.08 | 4 µg/mL | > 50 µM | 4 µg/mL | 4 µg/mL | 4 µg/mL | >64 µg/mL | 46 µM | 4 µg/mL |  | 4.94 |  | 5.74 | 8 µg/mL | 8 µg/mL | MBC (Bacillus subtilis [19]): 8 µg/mL; MIC (Enterococcus faecium [20]): 2 µg/mL; MBC [21]: > 64 µg/mL; pIC50 ([5]; read-out: IC50): < 4.30; MBC (Staphylococcus warneri [22]): 64 µg/mL; MIC [23]: > 64 µg/mL; MBC (Streptococcus pyogenes [24]): 4 µg/mL; MIC (Enterococcus faecium [25]): 4 µg/mL; MBC (Enterococcus faecium [26]): > 64 µg/mL; MIC (Staphylococcus aureus [27]): 4 µg/mL; MBC (Staphylococcus aureus [28]): 32 µg/mL; MBC (Staphylococcus aureus [29]): 32 µg/mL; MBC (Enterococcus faecalis [30]): > 32 µg/mL; MIC [31]: 16 µg/mL; MBC (Enterococcus faecium [32]): > 64 µg/mL; MBC (Enterococcus faecium [33]): 4 µg/mL; MIC (Staphylococcus warneri [34]): 4 µg/mL; MIC (Enterococcus faecium [35]): 2 µg/mL
CCOC(=O)/C=C/[C@H](C[C@@H]1CCNC1=O)NC(=O)[C@@H](CC(=O)[C@@H](NC(=O)c1cc(C)on1)C(C)C)Cc1ccc(F)cc1 [RUPINTRIVIR] |  |  |  |  |  |  |  |  |  |  |  |  | 7.85 |  | 8.30 |  |  |  | pEC50 (rhinovirus A16 [16]): 8.70
